Compounds with a hit are over-represented: about 4.9% of the library has one in this group of screens.
CHT allo act: human CHT allosteric activation. CHT-expressing cells, membrane potential dye, choline EC20; stronger effect = higher value; LV-AA mutant CHT in HEK293 cells. 0.49% of 310,000 active. AID 488977. Q9GZV3. B-score at 10 µM;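 active = initial fluorescence not abnormally high and integrated response B-score, plate-corrected, over 3 SD above library mean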
Target sequence (Q9GZV3 whole entry, looked up): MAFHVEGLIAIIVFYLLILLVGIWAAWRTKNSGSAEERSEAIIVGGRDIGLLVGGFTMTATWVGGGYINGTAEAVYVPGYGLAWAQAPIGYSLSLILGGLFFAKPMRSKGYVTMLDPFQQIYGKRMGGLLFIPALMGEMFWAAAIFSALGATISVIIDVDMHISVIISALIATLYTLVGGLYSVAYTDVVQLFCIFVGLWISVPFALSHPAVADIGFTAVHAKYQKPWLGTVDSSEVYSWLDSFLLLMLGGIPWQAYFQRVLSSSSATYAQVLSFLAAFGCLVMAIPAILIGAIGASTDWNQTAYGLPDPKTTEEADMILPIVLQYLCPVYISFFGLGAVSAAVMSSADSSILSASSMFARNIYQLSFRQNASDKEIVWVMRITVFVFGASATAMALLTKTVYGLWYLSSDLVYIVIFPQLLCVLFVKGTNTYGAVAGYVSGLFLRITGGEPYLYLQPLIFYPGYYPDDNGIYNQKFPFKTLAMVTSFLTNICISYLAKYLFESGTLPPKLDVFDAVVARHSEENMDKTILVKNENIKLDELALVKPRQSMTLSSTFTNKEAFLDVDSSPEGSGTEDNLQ
HSF1 activator: increases HSF-1 driven luciferase reporter signal; NIH3T3-HGL HSF-1 luciferase reporter, MG132, 8 h; 100% = twice DMSO control signal; activation, % at 9 µM; 1.7% of 300,000 active;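 active = mean replicate activation of at least 50% with a set share of replicates each reaching 50%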;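 note: 0% = median of the neutral control wells and 100% = twice that signal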
PHOSPHO1 block: PHOSPHO1 (human) inhibition. recombinant PHOSPHO1, absorbance phosphatase assay. AID 1565. 1.1% of 290,000 active. inhibition, % at 13.3 µM; in the data active = inhibition above about 60%
Lipid droplet: hepatic lipid droplet formation modulation; AML12 mouse hepatocytes, oleate lipid droplets, BODIPY imaging; inhibition, % at 6.5 µM; 0.4% of 240,000 active; AID 1656;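 active = lipid droplet intensity inhibited by at least 50%, with more than 500 cells counted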
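Material: mouse AML12 hepatocyte cell line, fixed after treatment; Timing: compound with oleate, overnight; Technique: high-content imaging of BODIPY-stained droplets and DAPI nuclei; Probe or stimulus: oleate, 100 µM final; Dosing: compound at 6.5 µM only.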
HSF1 inh: HSF1 inhibition. 0.77% of 300,000 active. NIH3T3-HGL HSE-luciferase, MG132-induced, luminescence 8 h; stronger effect = lower value. activity change, negative = inhibition, % at 7.5 µM (by protocol);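 active = more than half of replicate wells show activity change below -50%, luminescence cut by over half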;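 note: luciferase reports HSF-1 transcriptional activity via heat shock element; 0% = median of DMSO wells and -100% = zero luminescence signal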
CHT inh: human CHT choline transport inhibition. Q9GZV3. CHT-expressing cells, membrane potential dye, choline response; stronger effect = lower value. B-score at 10 µM. 0.86% of 310,000 active;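 active = B-score over 3 SD under the library average, and starting fluorescence ratio not unusually high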;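 note: choline stimulus applied at its EC90 after an EC20 pre-addition; B-score computed on integrated fluorescence ratio after choline addition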
Lipid drop inh: hepatic lipid droplet formation inhibition, confirmed; shares compounds with Lipid droplet; AML12 mouse hepatocytes, BODIPY lipid droplet imaging; droplets induced with 100 µM oleic acid; inhibition, % at 5.2 µM; 65% of 870 active; AID 463183;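 active = inhibition of lipid droplet metric at least 50%, with more than 300 cells in each of four replicates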;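 note: plate controls were DMSO with oleic acid for no effect and 5 µM Triacsin-C for full effect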
AML12 tox img: toxic to AML12 mouse hepatocytes in counter-screen. shares compounds with Lipid droplet. DAPI nuclear morphology cytotoxicity imaging; stronger effect = higher value; cells fed 100 µM oleate overnight. z-score at 5 µM. 3% of 870 active. AID 463200; in the data active = z-score above about 6.3;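 note: compound exposure lasted overnight at 37 °C before fixation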
AML12 tox ATP: AML12 hepatocyte cytotoxicity, confirmed | AML12 mouse hepatocyte viability, ATP luminescence; cells loaded with 100 µM oleic acid | shares compounds with Lipid droplet | AID 463219 | 530 tested, under 10 active | cytotoxicity, % at 50 µM;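 active = cytotoxicity above 50% in each of four replicates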;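 note: compound exposure lasted overnight at 37 °C before the ATP read; 0% = DMSO-treated cells and 100% = wells with no cells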
The depositor's hits bear a star; i = inactive; ? = inconclusive; . = no result shown.

SMILES | CHT allo act | HSF1 activator | PHOSPHO1 block | Lipid droplet | HSF1 inh | CHT inh | Lipid drop inh | AML12 tox img | others
COCCN1CCN(C(=O)c2ccc3nc(Cc4ccc(OC)c(OC)c4)oc3c2)CC1 | i | -17 | 23 | -2 | -11 | i | . | .
CCOC(=O)c1sc(NC(=O)C2CCCO2)c(C(=O)OCC)c1C (configuration not stated) | . | . | -21 | 0 | . | . | . | .
CC(=O)Nc1cccc(C(=O)OCCCOc2ccc(F)cc2)c1 | i | 36 | 29 | -1 | 19 | i | . | .
COc1ccc(-c2cnc(SCC(=O)Nc3nc(C(C)(C)C)cs3)n2Cc2ccco2)cc1 | i | 43 | -16 | 64* | 21 | i | 94* | 1.4 | AML12 tox ATP=-32
COc1ccccc1N1CCN(C(=O)C2CCCN(c3ncnc4c3nc3n4CCCCC3)C2)CC1 (configuration not stated) | i | -7 | 29 | -21 | -3 | i | . | .
CC(c1ccccc1)C(Cc1nc2ccccc2[nH]1)c1nc2ccccc2[nH]1 (configuration not stated) | i | 11 | -84 | -62 | 4 | i | . | .
COc1ccc(OC)c(/C=C/C(=O)N(C)CC(=O)Nc2cc(C)ccc2C)c1 | i | -12 | -17 | 60* | 0 | i | 95* | -0.07 | AML12 tox ATP=10
CC1SC(c2cccc(Cl)c2)NC1=O (configuration not stated) | i | 10 | -57 | -8 | -2 | i | . | .
CS(=O)(=O)N(Cc1ccc(Cl)cc1)c1ccc(C(=O)N/N=C/c2cc3ccccc3nc2Cl)cc1 | i | 22 | -7 | 64* | -1 | i | 106* | -0.46 | AML12 tox ATP=1
Cc1cc(C)c2nc(SCC(=O)N3CC(=O)Nc4ccccc43)c(C#N)cc2c1 | i | 38 | -1 | 163* | 14 | i | -307 | 22*
Cc1ccc(C(=O)NCCNC(=O)c2ccc(C)nc2)cc1 | i | 2 | 32 | 56* | 9 | i | 91* | -0.25 | AML12 tox ATP=7
CCCNC1=CC(=O)CC(C)(C)C1 | i | -5 | -13 | 57* | -5 | i | 27 | -0.44
Cc1ccc([N+](=O)[O-])cc1N1C(=O)CS/C1=N\NC(=O)c1cccnc1 | i | 10 | 20 | -3 | 5 | i | . | .
O=C1C(Nc2ccccc2)=C(N2CCCCC2)C(=O)c2ccccc21 | i | -4 | 50 | . | -1 | i | . | .
C=CCOc1ccc(/C=N/NC(=O)c2cc3c(OC)cc(OC)cc3[nH]2)cc1 | i | -5 | -9 | 56* | 0 | i | 51 | 2.3
COc1ccc(Cc2nnc(N/N=C/c3ccc(O)cc3)[nH]c2=O)cc1OC | i | -6 | 1 | 9 | -6 | i | . | .
CCCNC(=O)c1ccc(N2CCC3(CC2)CC(c2cccc(Br)c2)=NO3)c(N)c1 | i | . | . | . | . | i | . | .
O=C(c1cccs1)N1CCCN(c2ncnc3scc(-c4ccccc4)c23)CC1 | i | 3 | 38 | 13 | -2 | i | . | .
Cc1ccc(C(c2nnnn2Cc2cccs2)N2CCN(Cc3ccc4c(c3)OCO4)CC2)cc1 (configuration not stated) | i | -2 | -42 | -4 | -3 | i | . | .
Cc1ccc(C)c(NC(=O)Cn2cc(C(=O)C3CC3)c3ccccc32)c1 | i | -12 | -104 | 75* | 2 | i | 94* | -0.53 | AML12 tox ATP=19
CCOc1ccc(CCNC(=O)CCc2nnc3ccc(N4CCCCC4)nn23)cc1OCC | i | -11 | 7 | 86* | -3 | i | 109* | 0.41 | AML12 tox ATP=10
CCOc1ccc(CCNC(=O)COC(=O)c2cc(OC)c(OC)c(OC)c2)cc1OCC | i | -6 | 58 | 75* | -5 | i | 109* | -0.53 | AML12 tox ATP=11
CC1=C(C(=O)Nc2ccccc2)C(c2cccc([N+](=O)[O-])c2)Nc2nc3ccccc3n21 (configuration not stated) | i | -20 | -11 | -19 | 0 | i | . | .
CC1CCCN(c2nc3ccccc3nc2C(C#N)S(=O)(=O)c2ccccc2)C1 (configuration not stated) | i | 4 | 30 | . | 4 | i | . | .
COc1ccc2c(c1)CC/C(=C/c1cc(OC)c(OC)c(OC)c1)C2=O | i | -15 | -8 | -4 | 3 | i | . | .
SMILES | CHT allo act | HSF1 activator | PHOSPHO1 block | Lipid droplet | HSF1 inh | CHT inh | Lipid drop inh | AML12 tox img | others
O=C(NNS(=O)(=O)c1ccc(Br)cc1)c1csnn1 | . | . | 32 | 13 | . | . | . | .
Oc1c(N=Nc2ccc(F)cc2)ccc2ccccc12 | i | 5 | 8 | 71* | 10 | i | 96* | 1 | AML12 tox ATP=64*
COc1cccc(NC(=O)N2CCCC2C(=O)NC(C)C)c1 (configuration not stated) | i | -70 | -17 | 2 | -63* | i | . | .
O=C(COc1ccc(Cl)cc1)NN=C1CCCCCCC1 | i | -9 | 29 | -4 | 2 | i | . | .
Cc1ccnc2nc(C(=O)Nc3nc4ccccc4s3)nn12 | i | 14 | 22 | -3 | 7 | i | . | .
Cc1[nH]c2ccccc2c1/C=N/Nc1nc(Nc2ccc(F)cc2)nc(N2CCOCC2)n1 | i | . | 29 | 61* | . | i | ? | 108*
Cc1cc2sc3ccccc3c(=O)c2c(C)c1O | i | 19 | 0 | -1 | 14 | i | . | .
COc1ccc(-n2c(-c3ccc(Br)cc3)c[n+]3c2CCC3)cc1 | i | 4 | 28 | 1 | -6 | i | . | .
CCOc1ccc(C(=O)CCC(=O)NCC(=O)OCc2ccccc2)cc1OCC | i | -22 | 20 | 93* | -9 | i | 73* | -0.48 | AML12 tox ATP=9
Cc1c(C)c(C)c(CN2CCSCC2)c(C)c1C | i | 2 | 29 | -3 | 0 | i | . | .
O=C(Oc1cccc(/C=N/Nc2nc(Nc3ccccc3)nc(N3CCOCC3)n2)c1)c1ccco1 | i | -16 | 26 | 120* | -8 | i | 42 | 13*
Cc1ccc(-n2cccc2/C=C2/NC(=O)N(CC(=O)Nc3cccc(C)c3)C2=O)cc1 | i | -1 | 13 | 90* | -15 | i | 110* | 0.011 | AML12 tox ATP=12
COc1ccc(CCNC(=O)CN2C(=O)c3cccc4cccc(c34)C2=O)cc1OC | i | 7 | 50 | 56* | 6 | i | 92* | -0.014 | AML12 tox ATP=4
O=C1C(NS(=O)(=O)c2cccs2)=C(N2CCN(c3cccc(Cl)c3)CC2)C(=O)c2ccccc21 | i | 27 | 26 | 61* | 17 | i | 112* | 0.38 | AML12 tox ATP=18
C/C(=N/NC(=O)c1nnn(-c2nonc2N)c1-c1ccccc1)c1ccc2c(c1)OCO2 | i | 17 | -2 | 10 | 4 | i | . | .
O=S(=O)(NCc1nc(-c2ccccc2)no1)c1ccc(F)cc1 | i | 3 | -141 | -2 | 1 | i | . | .

Screening data (PubChem)
